Bioassay records deposited in PubChem BioAssay by several laboratories.
NS3 helicase inh = HCV NS3 helicase inhibition | actives 0.56% (n = 290,000) | AID 1800 | inhibition, % at 10.9 µM | NS3 helicase DNA unwinding, Cy5 molecular beacon fluorescence;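 active = inhibition above the mean of all tested compounds plus 3 SD, set per campaign, cut at about 35% in these data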;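 note: 0% = DMSO wells and 100% = thioflavine S control wells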
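assay system = NS3 helicase fragment of HCV | buffer or medium = MOPS pH 6.5, MgCl2, DTT, Tween20, BSA | timing = 60 min unwinding reaction at 25 °C after ATP addition | signal = Cy5 beacon fluorescence read at start and 1 h | read-out basis = % inhibition of unwinding | control set = low DMSO, high thioflavine S at 110 µM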
PfM18AAP inh = blocks P. falciparum M18 aspartyl aminopeptidase; recombinant PfM18AAP, H-Glu-NHMec fluorogenic cleavage; inhibition, % at 7.35 µM; actives 1.2% (n = 290,000); AID 1822;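 active = inhibition above the campaign mean inhibition over all tested compounds plus 3 SD, cut at about 28% in these data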;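 note: 0% = plate median of test compound wells and 100% = 2 mM ZnCl2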
EBNA-1 inh = blocks EBNA-1 binding to DNA. EBNA-1 DNA binding, fluorescence polarization. inhibition, % at 14.8 µM. actives 0.34% (n = 300,000). AID 1950; in the data active = inhibition above about 28%
core dimer inh = HCV core protein dimerization inhibition; TR-FRET GST/Flag-core106 dimerization, 1536-well; AID 1899; inhibition, % at 5 µM; actives 0.33% (n = 300,000);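 active = inhibition above the mean of all tested compounds plus 3 SD, set per screening campaign, cut at about 45% in these data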
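System – GST-tagged and Flag-tagged HCV core protein residues 1-106 · Repeats – one well for each compound · Technique – TR-FRET 671 and 617 nm emission · Doses – one concentration, 5 µM, in 0.5% DMSO · Times – 4 h, 22.5 °C incubation · Also added – Eu donor and XL665 acceptor anti-tag antibodies · Measure – percent inhibition of core106 dimerization signal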
ZTA DNA inh = ZTA (EBV) inhibition in EBNA-1 counter-screen; actives 0.15% (n = 320,000); ZTA-DNA binding, fluorescence polarization; inhibition, % at 11 µM; in the data active = inhibition above about 33%
Target sequence (P03206 whole entry, looked up): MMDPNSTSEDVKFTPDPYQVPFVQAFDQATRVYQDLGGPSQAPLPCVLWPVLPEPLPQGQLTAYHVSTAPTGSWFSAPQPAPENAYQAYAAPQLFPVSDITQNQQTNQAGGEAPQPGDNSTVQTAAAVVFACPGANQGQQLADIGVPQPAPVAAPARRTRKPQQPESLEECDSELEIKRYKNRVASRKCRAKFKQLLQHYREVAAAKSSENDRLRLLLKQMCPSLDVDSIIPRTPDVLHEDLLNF
ALR H2O2 inh = inhibitors of human sulfhydryl oxidase ALR | inhibition, % (concentration not given with the values) | purified ALR, DTT oxidation, H2O2 HRP-luminol luminescence | P55789 | actives 3.8% (n = 290,000);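 active = mean replicate inhibition above about 79%, with every replicate also reaching it, limit read from the data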
Target sequence (P55789 whole entry, looked up): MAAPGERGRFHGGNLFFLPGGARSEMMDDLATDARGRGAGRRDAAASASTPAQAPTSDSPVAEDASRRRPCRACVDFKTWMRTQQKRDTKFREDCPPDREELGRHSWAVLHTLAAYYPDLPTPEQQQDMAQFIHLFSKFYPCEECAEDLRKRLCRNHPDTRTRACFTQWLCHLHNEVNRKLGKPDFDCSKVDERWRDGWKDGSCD
* marks the source's active call; other numbers are inactive results; / = no result shown. Most compounds without a hit are left out; they make up all but 5.2% or so of the library.

SMILES	NS3 helicase inh	PfM18AAP inh	EBNA-1 inh	core dimer inh	ZTA DNA inh	ALR H2O2 inh
COc1ccccc1CNc1nc2ccccc2n1CCN1CCCCC1	-4.8	-11.9	-4.1	0.0	-8.9	98.0*
COc1ccc(CCNC(=O)c2cc(S(=O)(=O)N3CCOCC3)cn2C)cc1OC	-1.4	-2.8	0.7	-1.2	-3.5	-18.5
O=C(CSCc1ccc(F)cc1)NC1CCCC1	-0.3	2.5	-8.3	8.3	0.3	-4.3
COc1ccc(N2CCN(C(=O)COC(=O)COc3cc(C)cc(C)c3)CC2)cc1	/	/	-2.3	2.0	8.2	34.4
CCOC(=O)C1=C(N)Oc2cc(O)ccc2C1c1cccc([N+](=O)[O-])c1 (stereo not drawn)	-0.7	2.4	-17.8	0.9	-2.8	84.9*
CC(Sc1nc2ccccc2n1C)C(=O)Nc1ccc(N2CCOCC2)cc1 (stereo not drawn)	-4.4	-0.3	-5.6	-4.0	14.1	95.0*
O=C1CSC(c2ccccc2[N+](=O)[O-])N1c1cccc(F)c1 (stereo not drawn)	12.6	-0.6	0.7	1.4	9.1	98.8*
CC(=O)Nc1nonc1NC(=O)COc1ccccc1	-9.7	3.4	4.5	-2.9	-7.3	-3.1
COc1ccc(S(=O)(=O)Nc2c(C)n(C)n(-c3ccccc3)c2=O)cc1C(=O)O	30.2	-5.1	/	/	/	8.8
Cc1cccc(C(=O)NNC2=C(C(=O)C(F)(F)F)CCC2)c1O	11.6	16.8	2.2	6.0	-0.4	97.3*
Cc1nc(NS(=O)(=O)c2ccccc2C)c2c3c(sc2n1)CCC3	20.9	-12.0	-0.4	6.6	-3.6	97.1*
Cc1ccc2[nH]cc(CCNC(=O)c3ccco3)c2c1	-2.9	-0.7	-10.9	-10.4	-3.0	57.2
S=C(NCCOCCOCCNC(=S)Nc1ccccc1)Nc1ccccc1	11.0	28.3*	-3.8	-3.4	2.5	/
O=C(CSc1ccc(-c2ccc3c(c2)OCO3)nn1)Nc1nccs1	10.2	-6.3	13.7	4.4	15.0	-10.4
CCN1CCN(C(=O)CN2C(=O)c3ccccc3S2(=O)=O)CC1	/	/	-2.9	2.1	-3.0	-5.4
COc1ccc(CNC(=O)c2cccc(N(C)C)c2)cc1	7.8	6.9	1.6	-1.6	-1.6	82.7*
CC(C)c1ccc(NC2CCCN(C(=O)CCN3Cc4ccccc4C3=O)C2)cc1 (stereo not drawn)	-8.0	2.9	-21.6	-0.9	-8.2	98.5*
O=C(NN1C(=O)c2ccccc2C1=O)C1C2CCCCC21 (stereo not drawn)	-5.3	9.5	-3.5	10.7	-1.0	-1.9
CN1CCN(/N=C/c2ccc(N(c3ccccc3)c3ccccc3)cc2)CC1	-61.0	-1.7	3.6	-3.2	-5.1	95.7*
COc1cccc2c(N/N=C/c3ccccc3)cc(C)nc12	15.6	4.1	-11.2	-8.2	-0.5	87.1*
O=C(Oc1cc2oc(=O)cc(-c3ccccc3)c2cc1Cl)C1CCCCC1	14.1	-0.2	2.5	19.4	-6.4	98.5*
O=C(COC(=O)c1cccc(S(=O)(=O)N2CCN(c3ccccc3)CC2)c1)NCc1ccco1	8.2	-2.8	7.0	82.4*	-4.3	3.2
CC(NC(=O)c1ccccc1Cl)c1ccc(-n2ccnc2)cc1 (stereo not drawn)	3.3	-6.9	-4.2	-0.5	17.1	-0.6
CC(C)C(=O)NC(c1ccco1)c1ccc2cccnc2c1O (stereo not drawn)	3.1	30.3*	8.5	3.4	-15.7	-3.8
N#C/C(=C\c1ccc[nH]1)C(=O)Nc1ccccc1[N+](=O)[O-]	-0.1	1.1	-3.5	21.8	-0.9	-6.6
SMILES	NS3 helicase inh	PfM18AAP inh	EBNA-1 inh	core dimer inh	ZTA DNA inh	ALR H2O2 inh
Cn1ccnc1SCC(=O)c1ccc(Cl)cc1	-12.0	-4.5	6.2	0.1	-2.3	50.6
COc1ccc(-c2nc(CSCC(=O)NCc3ccco3)c(C)o2)cc1	5.2	6.1	11.0	0.9	17.7	99.2*
CCC(c1nnc(SCC(=O)Nc2ccc(NC(C)=O)cc2)n1Cc1ccccc1)N(C)C (stereo not drawn)	-4.7	-2.8	0.3	-5.2	2.4	-11.4
O=C(CSc1nnc(-c2ccncc2)o1)Nc1nncs1	5.9	19.2	3.1	4.9	-3.7	-9.6
CCOc1ccc(NC(=O)C(C)C(Cc2ccc(C)cc2)C(=O)O)cc1 (stereo not drawn)	-6.9	3.8	-5.0	-2.0	1.8	/
Nc1nc(SCc2ccc(Cl)cc2Cl)nc2nc3c(cc12)CCCC3	-4.7	-9.0	28.8*	15.8	1.2	90.3*
